Assay results from ChEMBL document CHEMBL2169749 (J Med Chem, 2012).
pIC50: −log10 of the molar value. Converted amounts (≈) assume the structure as drawn.

What was measured:
[1] = target: Cytochrome P450 2C9 (Homo sapiens, UniProt P11712); experiment: Inhibition of CYP2C9; type: ADME
[2] = target: Mitogen-activated protein kinase 9 (Homo sapiens, UniProt P45984); experiment: Inhibition of human recombinant JNK2alpha2-mediated ATF-2 phosphorylation after 30 mins by immunoblotting method
[3] = target: Cytochrome P450 2D6 (Homo sapiens, UniProt P10635); experiment: Inhibition of CYP2D6; type: ADME
Cytochrome P450 2D6, sequence (P10635 whole entry): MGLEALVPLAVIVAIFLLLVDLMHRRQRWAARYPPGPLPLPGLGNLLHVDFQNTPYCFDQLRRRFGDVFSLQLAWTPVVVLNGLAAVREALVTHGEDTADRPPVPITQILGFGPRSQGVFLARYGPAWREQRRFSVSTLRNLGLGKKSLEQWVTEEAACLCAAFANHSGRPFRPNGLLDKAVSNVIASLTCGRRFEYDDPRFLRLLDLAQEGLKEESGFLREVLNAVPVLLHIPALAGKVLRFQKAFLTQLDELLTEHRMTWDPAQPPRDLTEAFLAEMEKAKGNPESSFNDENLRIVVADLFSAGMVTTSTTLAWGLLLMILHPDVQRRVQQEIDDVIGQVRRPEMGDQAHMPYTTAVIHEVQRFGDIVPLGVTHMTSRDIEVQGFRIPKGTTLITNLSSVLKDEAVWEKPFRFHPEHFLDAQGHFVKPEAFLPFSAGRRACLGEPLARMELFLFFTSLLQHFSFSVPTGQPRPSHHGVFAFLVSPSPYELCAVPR

[4] = target: Mitogen-activated protein kinase 14 (Homo sapiens, UniProt Q16539); experiment: Inhibition of human MAPK p38alpha by Z'-LYTE assay
Mitogen-activated protein kinase 14, sequence (Q16539 whole entry, looked up): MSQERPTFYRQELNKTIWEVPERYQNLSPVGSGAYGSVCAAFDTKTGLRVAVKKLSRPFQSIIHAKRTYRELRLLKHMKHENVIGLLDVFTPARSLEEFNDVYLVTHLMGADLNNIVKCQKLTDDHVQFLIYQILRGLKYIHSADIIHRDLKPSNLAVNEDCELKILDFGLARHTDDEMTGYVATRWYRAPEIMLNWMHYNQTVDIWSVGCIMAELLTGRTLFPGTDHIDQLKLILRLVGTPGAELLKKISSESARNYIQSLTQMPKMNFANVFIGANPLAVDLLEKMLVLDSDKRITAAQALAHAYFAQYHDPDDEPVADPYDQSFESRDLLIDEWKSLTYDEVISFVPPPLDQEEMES
In short: (§1)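 Human p38α or p38β kinase activity measured by Z′-Lyte kinase assay system.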

[5] = test system: Rattus norvegicus; experiment: Antiinflammatory activity in rat assessed as inhibition of LPS-induced TNFalpha production at 1 mg/kg, po administered 4 hrs prior to LPS-challenge measured after 1 to 1.5 hrs by ELISA relative to vehicle-treated control; type: functional
In short: (§2)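 Rats dosed orally with compound suspended in 0.5% methylcellulose/0.1% Tween-80, 4 h before LPS (10 μg/animal, ip). At 1.0 or 1.5 h after LPS, retro-orbital blood collected into heparin under anesthesia. Plasma diluted one-fifth and assayed by rat TNF-α ELISA. Percent inhibition taken relative to vehicle group (n = 3−4).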

[6] = test system: Rattus norvegicus; experiment: Antiinflammatory activity in po dosed rat assessed as inhibition of LPS-induced TNFalpha production administered 4 hrs prior to LPS-challenge measured after 1 to 1.5 hrs by ELISA relative to vehicle-treated control; type: functional; in short: as §2
[7] = test system: Rattus norvegicus; experiment: (§3) AUC in Sprague-Dawley rat at 1 mg/kg, po; type: ADME, organism-based, Plasma; set-up: dose 1 mg/kg, route oral; details: in vivo
In short: (§4)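 Sprague-Dawley rats given 1 mg/kg iv and po, compound dissolved in PEG400. Plasma obtained by centrifugation of collected blood, drug levels quantified by LC/MS/MS. Values are mean ± SD of n = 3.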

[8] = target: Mitogen-activated protein kinase 11 (Homo sapiens, UniProt Q15759); experiment: Inhibition of human MAPK p38beta by Z'-LYTE assay; in short: as §1
Mitogen-activated protein kinase 11, sequence (Q15759 whole entry): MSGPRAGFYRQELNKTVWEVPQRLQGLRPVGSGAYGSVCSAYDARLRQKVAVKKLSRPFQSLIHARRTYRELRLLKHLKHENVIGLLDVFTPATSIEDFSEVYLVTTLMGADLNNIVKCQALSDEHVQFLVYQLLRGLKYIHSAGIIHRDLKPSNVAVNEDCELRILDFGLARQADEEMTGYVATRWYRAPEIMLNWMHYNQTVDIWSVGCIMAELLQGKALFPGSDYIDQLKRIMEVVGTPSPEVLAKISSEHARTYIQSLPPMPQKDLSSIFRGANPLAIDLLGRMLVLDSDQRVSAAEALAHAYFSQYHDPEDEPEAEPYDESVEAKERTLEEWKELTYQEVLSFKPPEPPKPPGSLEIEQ

[9] = Solubility of the compound at pH 6.8; type: physicochemical; details: buffer
[10] = Permeability of the compound by PAMPA assay at pH 6.5; type: ADME; details: read-out: permeability
In short: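 PAMPA with pION membrane lipid, donor buffer pH 6.5, n = 2.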

[11] = target: T1, Cytochrome P450 1A2 (Homo sapiens, UniProt P05177); experiment: Inhibition of CYP1A2; type: ADME
T1 sequence (P05177 whole entry): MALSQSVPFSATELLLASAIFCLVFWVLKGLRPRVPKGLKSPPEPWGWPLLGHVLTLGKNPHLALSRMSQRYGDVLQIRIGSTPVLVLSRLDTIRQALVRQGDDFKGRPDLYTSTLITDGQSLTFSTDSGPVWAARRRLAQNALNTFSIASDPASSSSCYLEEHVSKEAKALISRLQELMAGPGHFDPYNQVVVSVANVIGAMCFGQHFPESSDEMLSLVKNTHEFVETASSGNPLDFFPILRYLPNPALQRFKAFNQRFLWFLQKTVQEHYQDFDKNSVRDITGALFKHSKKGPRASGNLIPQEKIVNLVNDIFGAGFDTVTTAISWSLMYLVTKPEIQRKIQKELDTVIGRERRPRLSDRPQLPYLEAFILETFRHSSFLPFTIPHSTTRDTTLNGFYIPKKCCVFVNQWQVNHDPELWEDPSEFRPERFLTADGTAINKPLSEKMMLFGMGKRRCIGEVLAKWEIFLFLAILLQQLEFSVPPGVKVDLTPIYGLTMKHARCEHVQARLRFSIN

[12] = test system: Rattus norvegicus; experiment: (§5) Oral bioavailability in Sprague-Dawley rat at 1 mg/kg; type: ADME, organism-based; details: in vivo; in short: as §4
[13] = test system: Rattus norvegicus; experiment: Antiinflammatory activity in Lewis rat assessed as suppression of Mycobacterium tuberculosis adjuvant-induced paw edema at 1 mg/kg, po administered QD from days 15 to 24 post adjuvant-challenge measured on day 25 relative to vehicle-treated control; type: functional
In short: (§6)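 Female Lewis rats, 7 weeks old; arthritis induced on day 0 by 0.5 mg M. tuberculosis in 50 μL liquid paraffin injected into right hind footpad. Randomized on day 15 (n ≥ 5) by left hind paw volume increase and body weight; drug suspended in 0.5% methylcellulose given orally once daily days 15–24. Left hind paw volume measured day 25 by water displacement plethysmometry; edema expressed as percentage of control.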

[14] = target: Cytochrome P450 2C19 (Homo sapiens, UniProt P33261); experiment: Inhibition of CYP2C19; type: ADME
Cytochrome P450 2C19, sequence (P33261 whole entry): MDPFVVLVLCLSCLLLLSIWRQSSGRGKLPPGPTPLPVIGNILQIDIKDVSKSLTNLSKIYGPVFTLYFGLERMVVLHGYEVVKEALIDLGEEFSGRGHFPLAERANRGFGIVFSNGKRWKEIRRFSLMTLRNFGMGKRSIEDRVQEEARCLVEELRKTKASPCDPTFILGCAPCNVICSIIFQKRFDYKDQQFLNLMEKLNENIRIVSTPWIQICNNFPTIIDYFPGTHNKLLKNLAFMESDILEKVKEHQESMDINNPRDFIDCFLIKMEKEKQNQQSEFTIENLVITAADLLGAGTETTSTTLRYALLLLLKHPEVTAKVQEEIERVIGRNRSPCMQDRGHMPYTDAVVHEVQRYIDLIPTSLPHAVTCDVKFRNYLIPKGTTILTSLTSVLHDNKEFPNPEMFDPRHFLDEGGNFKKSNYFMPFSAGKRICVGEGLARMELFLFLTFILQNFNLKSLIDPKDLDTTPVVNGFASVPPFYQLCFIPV

[15] = Half life in Sprague-Dawley rat at 1 mg/kg, iv; type: ADME, organism-based; set-up: dose 1 mg/kg, route intravenous; details: in vivo; in short: as §4
[16] = target: Voltage-gated inwardly rectifying potassium channel KCNH2 (Homo sapiens, UniProt Q12809); experiment: Inhibition of human ERG by Rb ion flux assay
Voltage-gated inwardly rectifying potassium channel KCNH2, sequence (Q12809 whole entry): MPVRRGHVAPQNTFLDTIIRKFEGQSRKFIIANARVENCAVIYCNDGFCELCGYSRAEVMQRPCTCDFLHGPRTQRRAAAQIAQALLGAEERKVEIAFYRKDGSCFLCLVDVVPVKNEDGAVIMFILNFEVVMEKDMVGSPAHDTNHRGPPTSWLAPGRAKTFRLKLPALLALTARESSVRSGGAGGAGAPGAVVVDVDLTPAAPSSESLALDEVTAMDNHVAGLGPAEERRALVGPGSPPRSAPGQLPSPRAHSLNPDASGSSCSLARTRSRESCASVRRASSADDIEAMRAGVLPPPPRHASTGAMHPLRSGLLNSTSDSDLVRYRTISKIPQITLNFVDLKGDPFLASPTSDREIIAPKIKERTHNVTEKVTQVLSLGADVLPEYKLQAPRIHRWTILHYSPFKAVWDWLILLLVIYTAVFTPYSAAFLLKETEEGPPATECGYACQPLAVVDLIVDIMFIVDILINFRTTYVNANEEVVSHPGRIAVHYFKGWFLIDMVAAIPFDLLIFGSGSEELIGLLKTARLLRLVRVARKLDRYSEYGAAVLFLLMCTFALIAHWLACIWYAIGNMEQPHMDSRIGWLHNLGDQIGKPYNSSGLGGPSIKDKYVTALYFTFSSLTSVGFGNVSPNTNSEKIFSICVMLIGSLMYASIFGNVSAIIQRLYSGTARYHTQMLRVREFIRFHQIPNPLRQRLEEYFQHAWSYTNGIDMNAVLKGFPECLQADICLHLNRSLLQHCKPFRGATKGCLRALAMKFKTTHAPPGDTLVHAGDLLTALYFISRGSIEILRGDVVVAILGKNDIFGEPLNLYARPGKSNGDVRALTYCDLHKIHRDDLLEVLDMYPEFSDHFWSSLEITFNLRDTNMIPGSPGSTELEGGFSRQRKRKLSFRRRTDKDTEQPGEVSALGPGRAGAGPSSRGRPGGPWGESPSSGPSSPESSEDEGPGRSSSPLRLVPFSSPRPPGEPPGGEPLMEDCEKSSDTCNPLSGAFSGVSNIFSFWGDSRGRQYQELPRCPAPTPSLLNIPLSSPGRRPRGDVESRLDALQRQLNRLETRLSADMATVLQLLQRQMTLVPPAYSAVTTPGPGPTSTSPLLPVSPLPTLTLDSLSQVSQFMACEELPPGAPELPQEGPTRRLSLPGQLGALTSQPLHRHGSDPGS

[17] = Volume of distribution at steady state in Sprague-Dawley rat at 1 mg/kg, iv; type: ADME, organism-based; set-up: dose 1 mg/kg, route intravenous; details: in vivo, read-out: Vdss; in short: as §4
[18] = test system: THP-1; experiment: Antiinflammatory activity in human THP1 cells assessed as inhibition of LPS-induced TNFalpha production after 20 hrs; type: functional, cell-based; details: THP-1, 20 h
In short: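 THP-1 human monocytic cells kept in RPMI 1640 with 10% FBS, penicillin and streptomycin at 37 °C, 5% CO2. Cells (1 × 10^5/well) stimulated with LPS (10 μg/mL final, E. coli 055:B5) with compound or 0.1% DMSO vehicle for 20 h at 37 °C. Supernatant TNF-α compared with DMSO control. IC50 given as mean of triplicate experiments.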

[19] = test system: Rattus norvegicus; experiment: Antiinflammatory activity in po dosed Lewis rat assessed as suppression of Mycobacterium tuberculosis adjuvant-induced paw edema administered QD from days 15 to 24 post adjuvant-challenge measured on day 25 relative to vehicle-treated control; type: functional; details: 600 h; in short: as §6
[20] = as §3; type: ADME, organism-based, Plasma; set-up: dose 1 mg/kg, route oral; details: Sprague-Dawley, plasma; in short: as §4
[21] = as §5; type: ADME, organism-based; details: Sprague-Dawley, in vivo; in short: as §4
[22] = Total clearance in Sprague-Dawley rat at 1 mg/kg, iv; type: ADME, organism-based; set-up: dose 1 mg/kg, route intravenous; details: in vivo; in short: as §4
[23] = test system: Rattus norvegicus; experiment: Antiinflammatory activity in rat assessed as inhibition of LPS-induced TNFalpha production at 3.2 mg/kg, po administered 4 hrs prior to LPS-challenge measured after 1 to 1.5 hrs by ELISA relative to vehicle-treated control; type: functional; in short: as §2
[24] = Intrinsic clearance in rat liver microsomes in presence of NADPH; type: ADME, Microsome; details: read-out: CLH
In short: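 Incubation with rat liver microsomes in the presence of an NADPH-generating system, n = 2.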

[25] = Half life in rat liver homogenate; type: ADME, tissue-based

Mitogen-activated protein kinase 9, sequence (P45984 whole entry): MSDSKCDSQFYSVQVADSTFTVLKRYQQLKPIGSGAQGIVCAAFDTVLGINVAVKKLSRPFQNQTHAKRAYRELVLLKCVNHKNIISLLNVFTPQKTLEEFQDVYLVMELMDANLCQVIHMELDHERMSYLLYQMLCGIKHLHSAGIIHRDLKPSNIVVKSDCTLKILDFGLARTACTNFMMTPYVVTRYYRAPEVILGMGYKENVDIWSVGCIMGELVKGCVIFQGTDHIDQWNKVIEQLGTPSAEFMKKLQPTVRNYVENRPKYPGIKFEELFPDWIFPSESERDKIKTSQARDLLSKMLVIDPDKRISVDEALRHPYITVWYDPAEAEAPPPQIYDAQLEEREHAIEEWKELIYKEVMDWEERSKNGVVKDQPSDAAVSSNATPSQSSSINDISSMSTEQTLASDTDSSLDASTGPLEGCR
Cytochrome P450 2C9, sequence (P11712 whole entry): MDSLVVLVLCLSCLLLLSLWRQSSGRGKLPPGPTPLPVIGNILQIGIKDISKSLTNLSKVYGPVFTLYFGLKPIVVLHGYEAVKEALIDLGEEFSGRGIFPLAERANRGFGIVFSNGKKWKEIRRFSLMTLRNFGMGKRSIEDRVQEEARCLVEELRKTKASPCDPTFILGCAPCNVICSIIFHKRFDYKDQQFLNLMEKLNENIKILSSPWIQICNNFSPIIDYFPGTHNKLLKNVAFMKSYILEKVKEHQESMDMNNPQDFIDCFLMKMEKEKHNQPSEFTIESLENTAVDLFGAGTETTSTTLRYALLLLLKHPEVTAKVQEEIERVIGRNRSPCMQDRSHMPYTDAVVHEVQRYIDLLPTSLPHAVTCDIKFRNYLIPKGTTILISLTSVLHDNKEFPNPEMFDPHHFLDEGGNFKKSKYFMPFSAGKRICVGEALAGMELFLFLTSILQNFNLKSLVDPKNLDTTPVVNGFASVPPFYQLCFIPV

Structure (SMILES)	inhibition in vivo at 1 mg/kg [5] [%]	Papp [10] [×10⁻⁶ cm/s]	Activity [13] [%]	half-life [15] [h]	Vd [17] [L/kg]	pIC50 [18]	further results
Cc1ccccc1-n1nc(-c2c(-c3ccc(F)cc3)nn3c2NC[C@@H](CO)C3)ccc1=O [AS1940477]	92	19.7	71.3	5.15	0.77	9.22	pIC50 [1]: 4.72; pIC50 [2]: < 5.00; pIC50 [3]: < 4.30; pIC50 [4]: 7.96; ED50 [6]: 0.05 mg/kg; AUC [7]: 1518 ng·h/mL; pIC50 [8]: 7.44; solubility [9]: 42 µg/mL (≈ 97.3 µM); pIC50 [11]: < 4.30; F [12]: 61.8%; pIC50 [14]: < 4.30; pIC50 [16]: < 4.00; ED30 [19]: 0.15 mg/kg
O=c1ncn2nc(Sc3ccc(F)cc3F)ccc2c1-c1c(Cl)cccc1Cl [NEFLAMAPIMOD]							ED50 [6]: 39.9 mg/kg; ED30 [19]: 92 mg/kg
Cc1ccccc1-n1nc(-c2c(-c3ccc(F)cc3)nn3c2N[C@H](CO)CC3)ccc1=O	98	22	62.3	5.95	0.98	9.43	AUC [20]: 4500 ng·h/mL; bioavailability [21]: 100%; clearance [22]: 3.8 mL/min/kg
Cc1ccccc1-n1nc(-c2c(-c3ccc(F)cc3)nn3c2NC[C@H](O)C3)ccc1=O	89	17	51	9.01	4.21	8.74	AUC [7]: 457 ng·h/mL; F [12]: 81%
O=c1ccc(-c2c(-c3ccccc3)nn3ccccc23)nn1CC1(O)CCCCC1						7.85	inhibition in vivo at 3.2 mg/kg [23]: 43%; CLint scaled [24]: 195 mL/min/kg
Cc1ccccc1-n1nc(-c2c(-c3ccc(F)cc3)nn3cc(CO)cnc23)ccc1=O	11					7.64	
Cc1ccccc1-n1nc(-c2c(-c3ccc(F)cc3)nn3c2NCC3)ccc1=O						6.97	
Cc1ccc(-n2nc(C(C)(C)C)cc2NC(=O)Nc2ccc(OCCN3CCOCC3)c3ccccc23)cc1 [DORAMAPIMOD]							ED50 [6]: 2.6 mg/kg; ED30 [19]: 5.8 mg/kg
Cc1ccccc1-n1nc(-c2c(-c3ccc(F)cc3)nn3c2N[C@@H](CO)CC3)ccc1=O	98	23				9.34	
Cc1ccccc1-n1nc(-c2c(-c3ccc(F)cc3)nn3c2NC[C@@H](O)C3)ccc1=O	94	16	61.4	3.89	1.23	9.07	AUC [7]: 763 ng·h/mL; F [12]: 67.7%
Cc1ccccc1-n1nc(-c2c(-c3ccc(F)cc3)nn3c2NCCC3)ccc1=O	93	30				9.00	CLint scaled [24]: 94 mL/min/kg
Cc1ccccc1-n1nc(-c2c(-c3ccc(F)cc3)nn3c2NCC(CN2CCN(C)CC2)C3)ccc1=O (centres undefined)	88	21				8.96	
Cc1ccccc1-n1nc(-c2c(-c3ccc(F)cc3)nn3c2OCCC3)ccc1=O	33					8.00	
Cc1ccccc1-n1nc(-c2c(-c3ccc(F)cc3)nn3c2NC[C@H](CO)C3)ccc1=O	92		59.7	3.82	1.11	9.02	AUC [7]: 1217 ng·h/mL; F [12]: 103.6%
CNc1c(-c2ccc(=O)n(-c3ccccc3C)n2)c(-c2ccc(F)cc2)nn1C	86	30	37	0.66	0.65	8.22	half-life [25]: 0.66 h; AUC [20]: 235 ng·h/mL; bioavailability [21]: 28.6%; clearance [22]: 20.6 mL/min/kg; CLint scaled [24]: 213 mL/min/kg
